Laboratory results reported in ChEMBL document CHEMBL4376814, “Novel cyclin-dependent kinase 9 (CDK9) inhibitor with suppression of cancer stemness activity against non-small-cell lung cancer” (Eur J Med Chem, 2019).
Activity calls are given as the source filed them. No cut-off for these calls is given here.

Legend:
[1] = system: Casein kinase I isoform gamma-3 (Homo sapiens), Q9Y6M4 [UNDEFINED MUTATION]; assay: Inhibition of recombinant human CK1gamma3 K91E/R174G/E302D mutant (1 to 330 residues) at 1 uM using KRRRALS(p)VASLPGL as substrate measured after 40 mins in presence of [gamma33P]ATP by scintillation counting method relative to control
In short: (§1)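 Single-point inhibition at 1 µM was measured in the Eurofins KinaseProfiler panel. Values are the mean of two independent experiments.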

NCI-H1299 [2] = assay: Antitumour activity against human H1299 cells xenografted in Balb/c mouse assessed as inhibition of phosphorylation of RNA polymerase 2 CTD domain at Ser 5 residue at 20 to 80 mg/kg, po administered for 3 weeks by […] based light microscopic analysis; assay type: functional, organism-based
In short: (§2)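 Tumours came from the H1299 oral-dosing xenograft run for 3 weeks. Formalin-fixed, paraffin-embedded 5-µm sections were deparaffinized and rehydrated. Primary antibodies (CDK9, cyclin T1, p-Rb Ser780, RNAPII CTD Ser5, Oct4) used at 1:100 overnight at 4 °C. Biotinylated secondary for 1 h at room temperature, then ABC-peroxidase/DAB, hematoxylin counterstain and light microscopy.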

[3] = system: Tyrosine-protein kinase ABL1 (Homo sapiens), P00519 [M351T]; assay: Inhibition of human ABL M351T mutant (27 to end residues) at 1 uM using EAIYAAPFAKKK as substrate measured after 40 mins in presence of [gamma33P]ATP by scintillation counting method relative to control
In short: (§3)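 Percent inhibition of kinase activity at a single compound concentration, measured by the outsourced Eurofins KinaseProfiler panel. Values are the mean of two independent experiments.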

[4] = system: Hepatocyte growth factor receptor (Homo sapiens), P08581 [Y1230H]; assay: Inhibition of recombinant human MET A1209G/V1290L/Y1248H mutant (974 to end residues) at 1 uM using KKKGQEEEYVFIE as substrate measured after 40 mins in presence of [gamma33P]ATP by scintillation counting method relative to control
NCI-H1299 [5] = assay: Antitumour activity against human H1299 cells xenografted in Balb/c mouse assessed as reduction in Oct4 level at 20 to 80 mg/kg, po administered for 3 weeks by […] based light microscopic analysis; assay type: functional, organism-based; in short: as §2
[6] = system: Mast/stem cell growth factor receptor Kit (Homo sapiens), P10721 [V654A]; assay: Inhibition of recombinant human cKit (544 to end residues) V654A mutant at 1 uM using GGMEDIYFEFMGGKKK as substrate measured after 40 mins in presence of [gamma33P]ATP by scintillation counting method relative to control; in short: as §1
[7] = target: Serine/threonine-protein kinase 32A (Homo sapiens) (UniProt Q8WU08); assay: Inhibition of recombinant full-length human STK32A at 1 uM using casein as substrate measured after 120 mins in presence of [gamma33P]ATP by scintillation counting method relative to control
[8] = target: Interferon-induced, double-stranded RNA-activated protein kinase (Homo sapiens) (UniProt P19525); assay: Inhibition of recombinant human PKR (252 to end residues) at 1 uM using RSRSRSRSRSRSRSR as substrate measured after 40 mins in presence of [gamma33P]ATP by scintillation counting method relative to control; in short: as §1
[9] = system: Platelet-derived growth factor receptor alpha (Homo sapiens), P16234 [V561D]; assay: Inhibition of recombinant human PDGFRalpha (550 to end residues) V561D mutant at 1 uM using GGMEDIYFEFMGGKKK as substrate measured after 40 mins in presence of [gamma33P]ATP by scintillation counting method relative to control
Homo sapiens = species: Homo sapiens; assay: Inhibition of recombinant human Plk4 S34T mutant (1 to 273 residues) at 1 uM using casein as substrate measured after 120 mins in presence of [gamma33P]ATP by scintillation counting method relative to control
[10] = target: Wee1-like protein kinase 2 (Homo sapiens) (UniProt P0C1S8); assay: Inhibition of recombinant full-length human Wee1B at 1 uM using LSNLYHQGKFLQTFCGSPLYRRR as substrate measured after 120 mins in presence of [gamma33P]ATP by scintillation counting method relative to control
[11] = system: Protein kinase C eta type (Homo sapiens), P24723 [UNDEFINED MUTATION]; assay: Inhibition of recombinant human PKCeta V108L/G109R/L392Q mutant (2 to end residues) at 1 uM using ERMRPRKRQGSVRRRV as substrate measured after 40 mins in presence of [gamma33P]ATP by scintillation counting method relative to control
[12] = target: cGMP-dependent protein kinase 1 (Homo sapiens) (UniProt Q13976); assay: Inhibition of recombinant full-length human PKG1alpha at 1 uM using RRRLSFAEPG as substrate measured after 40 mins in presence of [gamma33P]ATP by scintillation counting method relative to control
A549 [13] = assay: Downregulation of cyclin T1 expression in human A549 cells at 0.25 to 1 uM after 24 hrs by Western blot analysis; assay type: functional, cell-based
In short: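 A549 and H1299 cells treated for 24 h with serial dilutions alongside a DMSO control. Protein extracts resolved and immunoblotted.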

[14] = target: CDK4/Cyclin D3 (Homo sapiens) (UniProt P11802+P30281); assay: Inhibition of recombinant full-length human CDK4/cyclinD3 at 500 nM using Rb fragment as substrate measured after 40 mins in presence of [gamma33P]ATP by scintillation counting method relative to control; assay type: protein-complex assay; in short: as §3
A549 [15] = assay: Antiproliferative activity against human A549 cells assessed as inhibition of cell viability at 1 uM after 72 hrs by CCK-8 assay relative to control; assay type: functional; details: A549, 72 h
In short: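 Single-concentration viability screen using CCK-8. Cells were seeded at 3000/well and treated for 72 h. A450 read after 1-4 h with reagent. Percent inhibition calculated against untreated control and blank wells as (Ac−As)/(Ac−Ab)×100%.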

A549 [16] = assay: Inhibition of tumorsphere formation in human A549 cells assessed as reduction in side population ratio by PI/Hoechst 33342 staining based flow cytometry; assay type: functional, cell-based
A549 [17] = assay: Induction of apoptosis in human A549 cells assessed as viable cells at 1 uM after 48 hrs by AnnexinV-FITC/PI staining-based flow cytometric analysis (reference value: 88.8%); assay type: functional; details: A549, 48 h, read-out: Activity
[18] = target: DNA-dependent protein kinase catalytic subunit (Homo sapiens) (UniProt P78527); assay: Inhibition of recombinant full-length human DNA-PK at 1 uM using GST-cMyc-p53 as substrate measured after 40 mins by fluorescence assay relative to control
[19] = target: Cyclin-dependent kinase 5/CDK5 activator 1 (Homo sapiens) (UniProt Q00535+Q15078); assay: Inhibition of recombinant full-length human CDK5/p25 at 1 uM using Histone H1 as substrate measured after 40 mins in presence of [gamma33P]ATP by scintillation counting method relative to control; assay type: protein-complex assay
[20] = target: Receptor-type tyrosine-protein kinase FLT3 (Homo sapiens) (UniProt P36888); assay: Inhibition of recombinant human Flt3 (564 to end residues) at 1 uM using EAIYAAPFAKKK as substrate measured after 40 mins in presence of [gamma33P]ATP by scintillation counting method relative to control

DNA-dependent protein kinase catalytic subunit (Homo sapiens), sequence (P78527 whole entry): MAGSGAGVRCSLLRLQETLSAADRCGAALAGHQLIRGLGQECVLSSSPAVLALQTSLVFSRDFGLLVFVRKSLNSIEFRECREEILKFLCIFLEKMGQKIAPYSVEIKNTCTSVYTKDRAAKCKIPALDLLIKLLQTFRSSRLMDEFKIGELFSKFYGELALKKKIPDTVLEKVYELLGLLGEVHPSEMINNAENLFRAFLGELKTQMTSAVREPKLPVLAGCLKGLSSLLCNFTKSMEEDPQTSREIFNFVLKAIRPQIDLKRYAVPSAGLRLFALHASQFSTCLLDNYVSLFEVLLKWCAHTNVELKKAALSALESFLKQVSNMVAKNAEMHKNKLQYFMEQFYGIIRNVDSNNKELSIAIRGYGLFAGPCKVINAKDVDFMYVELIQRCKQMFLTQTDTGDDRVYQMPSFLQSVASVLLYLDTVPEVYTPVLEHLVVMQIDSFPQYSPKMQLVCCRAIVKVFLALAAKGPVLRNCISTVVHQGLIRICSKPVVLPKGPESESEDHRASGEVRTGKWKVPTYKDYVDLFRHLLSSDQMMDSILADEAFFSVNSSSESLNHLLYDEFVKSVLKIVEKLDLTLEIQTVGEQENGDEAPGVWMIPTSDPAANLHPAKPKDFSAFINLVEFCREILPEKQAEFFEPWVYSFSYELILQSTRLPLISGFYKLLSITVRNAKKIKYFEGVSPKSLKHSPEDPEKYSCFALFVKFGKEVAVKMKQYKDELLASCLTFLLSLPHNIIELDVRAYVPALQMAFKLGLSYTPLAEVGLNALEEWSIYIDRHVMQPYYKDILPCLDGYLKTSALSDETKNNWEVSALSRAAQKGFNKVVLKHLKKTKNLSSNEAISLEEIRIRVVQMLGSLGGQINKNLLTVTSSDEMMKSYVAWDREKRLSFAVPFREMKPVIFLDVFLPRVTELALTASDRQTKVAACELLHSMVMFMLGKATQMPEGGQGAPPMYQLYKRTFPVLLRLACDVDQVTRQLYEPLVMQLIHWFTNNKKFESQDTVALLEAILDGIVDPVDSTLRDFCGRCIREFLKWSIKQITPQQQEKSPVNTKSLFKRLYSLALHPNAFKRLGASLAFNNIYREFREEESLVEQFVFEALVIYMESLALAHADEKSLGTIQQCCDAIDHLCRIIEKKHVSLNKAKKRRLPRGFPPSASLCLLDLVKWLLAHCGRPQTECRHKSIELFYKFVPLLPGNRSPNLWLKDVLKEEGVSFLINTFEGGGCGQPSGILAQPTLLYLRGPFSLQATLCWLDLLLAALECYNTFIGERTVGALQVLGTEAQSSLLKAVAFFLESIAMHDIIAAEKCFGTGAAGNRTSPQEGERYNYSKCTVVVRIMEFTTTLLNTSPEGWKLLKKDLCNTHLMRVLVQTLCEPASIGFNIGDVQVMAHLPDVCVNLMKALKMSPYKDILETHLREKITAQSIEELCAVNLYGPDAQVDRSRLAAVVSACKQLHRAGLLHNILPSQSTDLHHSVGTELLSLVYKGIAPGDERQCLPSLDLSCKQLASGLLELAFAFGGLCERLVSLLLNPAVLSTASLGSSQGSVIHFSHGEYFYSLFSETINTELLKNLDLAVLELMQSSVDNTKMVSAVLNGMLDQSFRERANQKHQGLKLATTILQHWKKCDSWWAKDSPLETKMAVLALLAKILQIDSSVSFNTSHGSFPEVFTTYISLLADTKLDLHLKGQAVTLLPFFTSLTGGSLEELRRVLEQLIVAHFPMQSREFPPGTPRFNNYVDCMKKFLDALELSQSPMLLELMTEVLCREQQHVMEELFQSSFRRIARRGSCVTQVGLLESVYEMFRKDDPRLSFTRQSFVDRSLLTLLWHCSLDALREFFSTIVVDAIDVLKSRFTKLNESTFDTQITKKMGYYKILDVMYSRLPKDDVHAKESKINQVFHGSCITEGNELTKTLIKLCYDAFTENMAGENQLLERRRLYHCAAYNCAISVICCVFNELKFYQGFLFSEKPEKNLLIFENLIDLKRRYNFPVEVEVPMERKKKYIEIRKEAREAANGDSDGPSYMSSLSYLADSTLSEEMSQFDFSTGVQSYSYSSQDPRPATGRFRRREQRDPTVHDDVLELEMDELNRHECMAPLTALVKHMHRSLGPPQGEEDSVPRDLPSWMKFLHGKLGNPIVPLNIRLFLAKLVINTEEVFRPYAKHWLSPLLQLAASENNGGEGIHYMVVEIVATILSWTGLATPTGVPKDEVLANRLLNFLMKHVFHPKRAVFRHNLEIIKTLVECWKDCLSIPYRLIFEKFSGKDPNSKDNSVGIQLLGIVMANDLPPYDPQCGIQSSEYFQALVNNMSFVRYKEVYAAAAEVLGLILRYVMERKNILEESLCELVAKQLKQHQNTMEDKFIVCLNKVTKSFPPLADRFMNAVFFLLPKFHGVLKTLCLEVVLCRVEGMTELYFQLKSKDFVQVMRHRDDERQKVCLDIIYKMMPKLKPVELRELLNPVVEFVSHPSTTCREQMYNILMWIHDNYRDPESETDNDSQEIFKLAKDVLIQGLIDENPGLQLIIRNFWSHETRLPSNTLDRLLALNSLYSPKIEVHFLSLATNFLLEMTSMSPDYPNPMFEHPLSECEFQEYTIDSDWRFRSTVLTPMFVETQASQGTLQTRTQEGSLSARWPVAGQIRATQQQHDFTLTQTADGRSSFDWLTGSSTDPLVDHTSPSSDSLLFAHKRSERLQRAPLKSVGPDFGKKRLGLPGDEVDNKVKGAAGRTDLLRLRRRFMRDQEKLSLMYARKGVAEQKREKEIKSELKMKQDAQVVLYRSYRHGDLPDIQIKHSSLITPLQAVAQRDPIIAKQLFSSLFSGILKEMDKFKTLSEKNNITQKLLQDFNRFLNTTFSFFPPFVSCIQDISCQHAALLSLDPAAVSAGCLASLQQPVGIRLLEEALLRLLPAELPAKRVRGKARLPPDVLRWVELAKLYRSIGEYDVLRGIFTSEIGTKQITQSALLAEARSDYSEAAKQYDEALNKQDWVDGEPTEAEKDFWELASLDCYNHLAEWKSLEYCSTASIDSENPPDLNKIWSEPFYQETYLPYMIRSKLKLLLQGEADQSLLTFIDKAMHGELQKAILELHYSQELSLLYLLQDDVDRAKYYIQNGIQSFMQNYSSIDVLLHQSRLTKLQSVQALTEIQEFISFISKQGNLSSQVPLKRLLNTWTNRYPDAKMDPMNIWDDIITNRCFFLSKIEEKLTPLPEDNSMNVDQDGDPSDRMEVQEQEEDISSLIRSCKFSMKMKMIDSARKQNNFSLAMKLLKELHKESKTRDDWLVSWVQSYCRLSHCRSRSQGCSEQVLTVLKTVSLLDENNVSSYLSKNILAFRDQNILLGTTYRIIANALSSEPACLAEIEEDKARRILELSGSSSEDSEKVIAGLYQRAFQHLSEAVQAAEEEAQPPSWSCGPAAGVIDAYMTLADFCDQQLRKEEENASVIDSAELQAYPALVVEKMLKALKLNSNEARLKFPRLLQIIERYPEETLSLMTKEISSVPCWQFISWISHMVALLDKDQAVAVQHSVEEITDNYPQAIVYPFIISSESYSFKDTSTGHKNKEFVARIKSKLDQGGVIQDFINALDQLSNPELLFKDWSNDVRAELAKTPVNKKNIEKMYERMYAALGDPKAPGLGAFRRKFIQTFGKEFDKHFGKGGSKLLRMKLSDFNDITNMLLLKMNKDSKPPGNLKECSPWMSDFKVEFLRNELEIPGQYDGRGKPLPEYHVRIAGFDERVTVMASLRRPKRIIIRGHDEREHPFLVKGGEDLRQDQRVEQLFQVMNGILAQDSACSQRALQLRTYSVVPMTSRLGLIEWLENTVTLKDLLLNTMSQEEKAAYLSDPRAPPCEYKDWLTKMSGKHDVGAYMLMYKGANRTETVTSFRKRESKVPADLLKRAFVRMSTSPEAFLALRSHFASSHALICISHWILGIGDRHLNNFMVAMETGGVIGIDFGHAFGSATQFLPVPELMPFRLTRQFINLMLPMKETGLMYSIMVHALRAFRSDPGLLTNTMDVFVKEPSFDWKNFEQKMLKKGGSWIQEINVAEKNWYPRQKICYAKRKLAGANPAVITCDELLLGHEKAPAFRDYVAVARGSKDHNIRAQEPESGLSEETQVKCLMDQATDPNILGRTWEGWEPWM
Mast/stem cell growth factor receptor Kit (Homo sapiens), P10721 [V654A], sequence (P10721 whole entry V654A): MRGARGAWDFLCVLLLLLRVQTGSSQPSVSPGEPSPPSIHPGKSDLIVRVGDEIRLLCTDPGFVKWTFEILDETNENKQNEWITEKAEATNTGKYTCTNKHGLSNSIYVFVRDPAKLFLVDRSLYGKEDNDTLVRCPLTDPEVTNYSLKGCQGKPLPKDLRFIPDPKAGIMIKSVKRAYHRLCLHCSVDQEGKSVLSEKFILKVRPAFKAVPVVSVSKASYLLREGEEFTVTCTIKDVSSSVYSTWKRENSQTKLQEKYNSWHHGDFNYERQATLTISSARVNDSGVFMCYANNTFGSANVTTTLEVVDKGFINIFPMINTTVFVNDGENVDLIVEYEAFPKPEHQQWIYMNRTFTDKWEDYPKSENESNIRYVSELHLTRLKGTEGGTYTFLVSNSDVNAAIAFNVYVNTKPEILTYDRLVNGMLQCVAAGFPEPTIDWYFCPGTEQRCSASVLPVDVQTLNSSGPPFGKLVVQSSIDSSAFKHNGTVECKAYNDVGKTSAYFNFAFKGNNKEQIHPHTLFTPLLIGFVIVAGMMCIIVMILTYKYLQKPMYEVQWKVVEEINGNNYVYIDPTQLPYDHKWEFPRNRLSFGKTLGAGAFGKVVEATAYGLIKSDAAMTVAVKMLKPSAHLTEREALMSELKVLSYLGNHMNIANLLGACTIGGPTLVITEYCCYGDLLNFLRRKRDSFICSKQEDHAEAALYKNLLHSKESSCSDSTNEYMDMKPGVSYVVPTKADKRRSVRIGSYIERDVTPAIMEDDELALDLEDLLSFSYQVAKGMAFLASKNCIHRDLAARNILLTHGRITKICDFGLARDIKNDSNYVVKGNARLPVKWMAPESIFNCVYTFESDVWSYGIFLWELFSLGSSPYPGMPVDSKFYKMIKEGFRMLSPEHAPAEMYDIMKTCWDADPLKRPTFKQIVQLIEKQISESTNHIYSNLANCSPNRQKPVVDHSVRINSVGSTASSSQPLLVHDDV

CN(C)C(=O)c1cc2cnc(Nc3ccc(NC(=O)CCCCCCCN=C=S)cc3)nc2n1C1CCCC1
inhibition [1]: 11% | Activity (NCI-H1299 [2]): Active | inhibition [3]: 49% | inhibition [4]: 62% | Activity (NCI-H1299 [5]): Active | inhibition [6]: 11% | inhibition [7]: 33% | inhibition [8]: 11% | inhibition [9]: 90% | inhibition (Homo sapiens): 50% | inhibition [10]: -1% | inhibition [11]: -3% | inhibition [12]: -3% | Activity (A549 [13]): Active | inhibition [14]: 75% | inhibition at 1 µM (A549 [15]): 85.6% | inhibition (A549 [16]): Dose-dependent effect | viability at 1 µM (A549 [17]): 74.8% | inhibition [18]: 9% | inhibition [19]: 63% | inhibition [20]: 66%
